Reference: ChEMBL document CHEMBL1156068, “Synthesis, pharmacological and antiviral activity of 1,3-thiazepine derivatives” (Eur J Med Chem, 2009)
Active and inactive are the calls of the source.

Columns and labels:
Yellow fever virus = test: Antiviral activity against Yellow fever virus infected in BHK-21 cells assessed as protection against virus induced cytopathogenicity after 3 to 4 days by MTT assay; assay type: functional, organism-based
How it was run: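 BHK cells were seeded at 5 × 10^4 per well and grown overnight to monolayers, then infected at m.o.i. 0.01 in serum-free medium. One hour later, MEM Earle's with 1% FCS (final) and serial compound dilutions were added. After 3–4 days at 37 °C, viability was read by MTT. EC50 is the concentration giving 50% protection from virus-induced cytopathogenicity.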

Poliovirus 1 = test: Antiviral activity against Poliovirus type 1 Sabin infected in african green monkey Vero76 cells after 2 days by plaque reduction assay; assay type: functional, cell-based; conditions: Vero 76
[1] = system: Respiratory syncytial virus; test: Antiviral activity against Respiratory syncytial virus infected in african green monkey Vero76 cells after 5 days by plaque reduction assay; assay type: functional, organism-based; conditions: Vero 76
How it was run: (§1)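 Vero 76 monolayers (2×10^5 cells/well, overnight) infected to give 50–100 PFU/well. Unadsorbed virus removed, then DMEM with 1% FCS, 0.75% methylcellulose and serial compound dilutions added. Incubated at 37 °C for 3 days (CVB-2, HSV-1) or 5 days (RSV). Fixed and stained with 50% ethanol/0.8% crystal violet in PBS; plaques counted.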

Coxsackievirus B2 = test: Antiviral activity against Coxsackie virus B2 infected in african green monkey Vero76 cells after 3 days by plaque reduction assay; assay type: functional, organism-based; conditions: Vero 76; how it was run: as §1
[2] = system: Vesicular stomatitis virus; test: Antiviral activity against Vesicular stomatitis virus infected in african green monkey Vero76 cells after 2 days by plaque reduction assay; assay type: functional, organism-based; conditions: Vero 76
[3] = system: Bovine viral diarrhea virus 1; test: Antiviral activity against Bovine viral diarrhea virus infected in MDBK cells assessed as protection against virus induced cytopathogenicity after 3 to 4 days by MTT assay; assay type: functional, organism-based; conditions: for EC50: Bovine viral diarrhea virus isolates and strains
How it was run: (§2)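 Monolayers were grown overnight at 37 °C, 5% CO2: MDBK at 3×10^4 cells/well, BHK at 5×10^4 cells/well. Cells infected at m.o.i. 0.01. After 1 h, serial compound dilutions added in MEM with 1% FCS. Viability read by MTT after 3–4 days at 37 °C. EC50 is the concentration giving 50% protection from cytopathogenicity.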

[4] = system: Mammalian orthoreovirus 1; test: Antiviral activity against Reo virus type-1 infected in BHK-21 cells assessed as protection against virus induced cytopathogenicity after 3 to 4 days by MTT assay; assay type: functional, organism-based; how it was run: as §2
Vaccinia virus = test: Antiviral activity against Vaccinia virus infected in african green monkey Vero76 cells after 3 days by plaque reduction assay; assay type: functional, organism-based; conditions: Orthopoxvirus vaccinia; Vero 76
[5] = system: Human immunodeficiency virus 1; test: Antiviral activity against wild type HIV1 3B infected in human MT4 cells assessed as protection against virus induced cytopathogenicity after 4 days by MTT assay; assay type: functional, organism-based; conditions: Human immunodeficiency virus 1, 3B, MT4, 96 h
How it was run: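 MT-4 cells (1×10^4/well) in RPMI with serial compound dilutions were infected with HIV-1 (100 CCID50; m.o.i. 0.01). After 4 days, viability was measured by MTT. EC50 is the concentration giving 50% protection from virus-induced cytopathogenicity. Compounds were prepared as 100 mM DMSO stocks diluted in medium.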

[6] = Cytotoxicity against human MT4 cells assessed as reduction of cell viability after 96 hrs by MTT assay; assay type: cell-based
How it was run: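 Exponentially growing, mock-infected MT-4 cells were seeded at 1×10^5 cells mL-1 in RPMI-1640 with 10% FCS and penicillin/streptomycin, with serial compound dilutions. Incubated 96 h at 37 °C, 5% CO2, then viability read by MTT. CC50 is the concentration reducing viability by 50%.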

Human alphaherpesvirus 1 = test: Antiviral activity against HSV1 infected in african green monkey Vero76 cells after 3 days by plaque reduction assay; assay type: functional, organism-based; conditions: Vero 76; how it was run: as §1

CC(C)C12C=CC(C)(CC1)C1C(=O)N(N3CCCCS/C3=N\c3ccc(I)cc3)C(=O)C12 (stereo unspecified)
inactive: Activity (Yellow fever virus) | Activity (Poliovirus 1) | Activity [1] | Activity (Coxsackievirus B2) | Activity [2] | Activity [3] | Activity [4] | Activity (Vaccinia virus) | Activity (Human alphaherpesvirus 1)
> 59 µM: EC50 [5]
59 µM: CC50 at 96 h [6]

CC1=CC2C(C(C)C)CC1C1C(=O)N(N3CCCCS/C3=N\c3ccc(Cl)c(Cl)c3)C(=O)C21 (stereo unspecified)
> 100 µM: EC50 [5]
100 µM: CC50 at 96 h [6]
inactive: Activity (Yellow fever virus) | Activity (Poliovirus 1) | Activity [1] | Activity (Coxsackievirus B2) | Activity [2] | Activity [3] | Activity [4] | Activity (Vaccinia virus) | Activity (Human alphaherpesvirus 1)

CC1=CC2C(C(C)C)CC1C1C(=O)N(NC(=S)Nc3ccc(I)cc3)C(=O)C21 (stereo unspecified)
45 µM: CC50 at 96 h [6]
> 45 µM: EC50 [5]
inactive: Activity (Yellow fever virus) | Activity (Poliovirus 1) | Activity [1] | Activity (Coxsackievirus B2) | Activity [2] | Activity [3] | Activity [4] | Activity (Vaccinia virus) | Activity (Human alphaherpesvirus 1)

CC1=CC2C(C(C)C)CC1C1C(=O)N(NC(=S)Nc3ccc(F)cc3)C(=O)C21 (stereo unspecified)
inactive: Activity (Yellow fever virus) | Activity (Poliovirus 1) | Activity [1] | Activity (Coxsackievirus B2) | Activity [2] | Activity [3] | Activity [4] | Activity (Vaccinia virus) | Activity (Human alphaherpesvirus 1)
> 69 µM: EC50 [5]
69 µM: CC50 at 96 h [6]

CC1=CC2C(C(C)C)CC1C1C(=O)N(NC(=S)NCc3ccccc3)C(=O)C21 (stereo unspecified)
inactive: Activity (Poliovirus 1) | Activity [1] | Activity (Coxsackievirus B2) | Activity [2] | Activity [4] | Activity (Vaccinia virus) | Activity (Human alphaherpesvirus 1)
54 µM: CC50 at 96 h [6]
30 µM: EC50 [5]
52 µM: EC50 [3]
41 µM: EC50 (Yellow fever virus)

CC1=CC2C(C(C)C)CC1C1C(=O)N(N3CCCCS/C3=N\c3ccc(I)cc3)C(=O)C21 (stereo unspecified)
> 22 µM: EC50 [5]
inactive: Activity (Yellow fever virus) | Activity (Poliovirus 1) | Activity [1] | Activity (Coxsackievirus B2) | Activity [2] | Activity [3] | Activity [4] | Activity (Vaccinia virus) | Activity (Human alphaherpesvirus 1)
22 µM: CC50 at 96 h [6]

CC1=CC2C(C(C)C)CC1C1C(=O)N(NC(=S)Nc3ccc(Cl)cc3)C(=O)C21 (stereo unspecified)
inactive: Activity (Yellow fever virus) | Activity (Poliovirus 1) | Activity [1] | Activity (Coxsackievirus B2) | Activity [2] | Activity [3] | Activity [4] | Activity (Vaccinia virus) | Activity (Human alphaherpesvirus 1)
45 µM: CC50 at 96 h [6]
> 45 µM: EC50 [5]

CC(C)C12C=CC(C)(CC1)C1C(=O)N(NC(=S)NCc3ccccc3)C(=O)C12 (stereo unspecified)
41 µM: EC50 (Yellow fever virus)
inactive: Activity (Poliovirus 1) | Activity [1] | Activity (Coxsackievirus B2) | Activity [2] | Activity [4] | Activity (Vaccinia virus) | Activity (Human alphaherpesvirus 1)
> 58 µM: EC50 [5]
58 µM: CC50 at 96 h [6]

CC1=CC2C(C(C)C)CC1C1C(=O)N(NC(=S)Nc3ccc(C)cc3)C(=O)C21 (stereo unspecified)
inactive: Activity (Yellow fever virus) | Activity (Poliovirus 1) | Activity [1] | Activity (Coxsackievirus B2) | Activity [2] | Activity [3] | Activity [4] | Activity (Vaccinia virus) | Activity (Human alphaherpesvirus 1)

CC1=CC2C(C(C)C)CC1C1C(=O)N(NC(=S)Nc3ccc(Cl)c(Cl)c3)C(=O)C21 (stereo unspecified)
> 41 µM: EC50 [5]
inactive: Activity (Yellow fever virus) | Activity (Poliovirus 1) | Activity [1] | Activity (Coxsackievirus B2) | Activity [2] | Activity [3] | Activity [4] | Activity (Vaccinia virus) | Activity (Human alphaherpesvirus 1)
41 µM: CC50 at 96 h [6]

C=CC/N=C1\SCCCCN1N1C(=O)C2C3CC(C(C)C)C(C=C3C)C2C1=O (stereo unspecified)
59 µM: CC50 at 96 h [6]
inactive: Activity (Yellow fever virus) | Activity (Poliovirus 1) | Activity [1] | Activity (Coxsackievirus B2) | Activity [2] | Activity [3] | Activity [4] | Activity (Vaccinia virus) | Activity (Human alphaherpesvirus 1)
> 59 µM: EC50 [5]

Cc1ccc(/N=C2\SCCCCN2N2C(=O)C3C(C2=O)C2(C(C)C)C=CC3(C)CC2)cc1 (stereo unspecified)
inactive: Activity (Yellow fever virus) | Activity (Poliovirus 1) | Activity [1] | Activity (Coxsackievirus B2) | Activity [2] | Activity [3] | Activity [4] | Activity (Vaccinia virus) | Activity (Human alphaherpesvirus 1)

C=CC/N=C1\SCCCCN1N1C(=O)C2C(C1=O)C1(C(C)C)C=CC2(C)CC1 (stereo unspecified)
> 58 µM: EC50 [5]
inactive: Activity (Yellow fever virus) | Activity (Poliovirus 1) | Activity [1] | Activity (Coxsackievirus B2) | Activity [2] | Activity [3] | Activity [4] | Activity (Vaccinia virus) | Activity (Human alphaherpesvirus 1)
58 µM: CC50 at 96 h [6]

CC(C)C12C=CC(C)(CC1)C1C(=O)N(NC(=S)Nc3ccc(F)cc3)C(=O)C12 (stereo unspecified)
inactive: Activity (Yellow fever virus) | Activity (Poliovirus 1) | Activity [1] | Activity (Coxsackievirus B2) | Activity [2] | Activity [3] | Activity [4] | Activity (Vaccinia virus) | Activity (Human alphaherpesvirus 1)

C=CCNC(=S)NN1C(=O)C2C(C1=O)C1(C(C)C)C=CC2(C)CC1 (stereo unspecified)
> 100 µM: EC50 [5] | CC50 at 96 h [6]
52 µM: EC50 [3]
inactive: Activity (Poliovirus 1) | Activity [1] | Activity (Coxsackievirus B2) | Activity [2] | Activity [4] | Activity (Vaccinia virus) | Activity (Human alphaherpesvirus 1)

O=C1Nc2ccc(Cl)cc2[C@@](C#CC2CC2)(C(F)(F)F)O1 [EFAVIRENZ]
35 µM: CC50 at 96 h [6]

CC(C)C12C=CC(C)(CC1)C1C(=O)N(NC(=S)Nc3ccc(Cl)cc3)C(=O)C12 (stereo unspecified)
inactive: Activity (Yellow fever virus) | Activity (Poliovirus 1) | Activity [1] | Activity (Coxsackievirus B2) | Activity [2] | Activity [3] | Activity [4] | Activity (Vaccinia virus) | Activity (Human alphaherpesvirus 1)

Cc1ccc(NC(=S)NN2C(=O)C3C(C2=O)C2(C(C)C)C=CC3(C)CC2)cc1 (stereo unspecified)
inactive: Activity (Yellow fever virus) | Activity (Poliovirus 1) | Activity [1] | Activity (Coxsackievirus B2) | Activity [2] | Activity [3] | Activity [4] | Activity (Vaccinia virus) | Activity (Human alphaherpesvirus 1)
